Consider three compounds from article PMC5188857 (Brazilian Journal of Medical and Biological Research, 2016).

SMILES strings stand for the structures. Where “and” joins values, the source holds several entries; their conditions need not be identical. Equal values may be shown once. Read-outs that look alike come from different tables or passages of the source.

The nature of data set [1]: Permeability on MDCK-MDR1 cell monolayer. In kind it is in vitro ADME. The following applies: dog; for Papp B→A at 129 min: MDCK-MDR1; for Papp A→B at 129 min: MDCK-MDR1, Papp apical to basolateral, MDCK-MDR1 monolayer, n=3.
The conditions of data set [2]: cited from earlier work.
Data set [3] is described as follows: In vitro metabolism in rat liver microsomes. The class given is in vitro ADME. In general terms: Microsomes from liver hold many membrane-bound enzymes, among them those of drug oxidation.
In data set [4] the test system is P-gp. Description: Permeability on MDCK-MDR1 cell monolayer. The class given is in vitro ADME. The following applies: dog, MDCK-MDR1.
Data set [5] has as its system MDCK-MDR1 cells. As to the kind of experiment: Permeability on MDCK-MDR1 cell monolayer. In kind it is in vitro ADME. The following applies: MDCK-MDR1 monolayer, n=3.
Data set [6] deals with CYP3A4 (Homo sapiens, UniProt P08684). As to the kind of experiment: CYP inhibition in human liver microsomes. In kind it is in vitro ADME.
Chain of CYP3A4 (P08684 whole entry): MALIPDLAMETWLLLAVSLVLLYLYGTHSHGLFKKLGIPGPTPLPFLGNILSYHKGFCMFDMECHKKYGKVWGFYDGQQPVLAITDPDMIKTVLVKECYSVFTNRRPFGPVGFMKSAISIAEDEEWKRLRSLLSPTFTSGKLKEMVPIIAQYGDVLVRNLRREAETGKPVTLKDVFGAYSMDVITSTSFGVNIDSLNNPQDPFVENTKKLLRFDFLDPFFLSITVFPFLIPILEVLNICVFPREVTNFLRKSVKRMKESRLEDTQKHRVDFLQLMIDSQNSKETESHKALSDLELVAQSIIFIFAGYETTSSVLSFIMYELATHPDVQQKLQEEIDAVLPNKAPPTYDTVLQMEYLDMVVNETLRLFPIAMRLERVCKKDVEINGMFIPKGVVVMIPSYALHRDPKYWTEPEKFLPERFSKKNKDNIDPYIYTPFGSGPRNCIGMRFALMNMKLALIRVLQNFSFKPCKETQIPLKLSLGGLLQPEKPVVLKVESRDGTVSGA
Data set [7] in a line: In vitro metabolism in rat hepatocytes. The class given is in vitro ADME. The following applies: rat, hepatocytes.
Data set [8] concerns rat hepatocytes. As to the kind of experiment: In vitro metabolism in rat hepatocytes. In kind it is in vitro ADME. The following applies: rat hepatocytes, 0.5 µM.
The subject of data set [9] is mice. Description: Acute toxicity test, single dose. In kind it is in vivo. The following applies: for Body temperature: 100 μg/kg ip. Summed up:
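Female Swiss Webster mice (25–30 g), 6 per condition, got a single ip dose of 100 μg/kg test compound, with saline controls. Behaviour, motor coordination, muscle tone, CNS and autonomic signs, water and food intake and lethality were scored during the first hour, at 2, 4 and 8 h, then daily to day 14. Anal-probe body temperature was taken before dosing and at 30 and 60 min.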

Data set [10] in a line: Solubility at pH 7.4. The class given is physicochemical. The following applies: 50 mM sodium phosphate buffer. The essentials:
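Working stock was spiked into 50 mM sodium phosphate buffer, pH 7.4, and held 2 h; concentrations up to 100 µM were tested. Samples were centrifuged at 1,000 g for 20 min at room temperature. Supernatant was diluted 1:1 in acetonitrile and quantified by LC-MS/MS (phenyl column, positive-ion MRM, internal standard).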

Data set [11] in a line: In vitro metabolism in human liver microsomes. In kind it is in vitro ADME.
Data set [12] is described as follows: In vitro metabolism in human hepatocytes. The class given is in vitro ADME. To be noted: human, hepatocytes.
Data set [13] has as its system human hepatocytes. Description: In vitro metabolism in human hepatocytes. The class given is in vitro ADME. To be noted: human hepatocytes, 0.5 µM, two separate experiments.
Data set [14] is described as follows: Plasma stability, rat. In kind it is in vitro ADME. The essentials:
(§1)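 Test-compound-spiked rat or human plasma was incubated 6 h at 37°C. Percent recovery was then determined, reported as mean±SD, n=6.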

The nature of data set [15]: Plasma protein binding by equilibrium dialysis, human plasma. In kind it is in vitro ADME. To be noted: 10 µM, means±SD, n=6. The essentials:
(§2)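 Equilibrium dialysis used plasma (human or rat) spiked with 10 µM test compound in the donor side against phosphate buffer in the acceptor side. Plates were sealed and incubated 6 h at 37°C, 60 rpm, 5% CO2. Diclofenac (5 µM) served as positive control. Bound percentage is given as mean±SD, n=6.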

The nature of data set [16]: Plasma protein binding by equilibrium dialysis, rat plasma. The class given is in vitro ADME. The following applies: 10 µM, means±SD, n=6. The essentials:
as §2
(Equilibrium dialysis compares concentrations on both sides of a semipermeable membrane.)

For data set [17], the system named is mice motor coordination. As to the kind of experiment: Rota-rod test. The class given is in vivo. The following applies: 10 µg/kg iv, 3, 10 and 30 min after administration. Summed up:
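Adult male Swiss Webster mice (~40 g) were trained 1 day and 1 h before testing. Only those staying ≥1 min without falling were used. Test compound (10 µg/kg) or saline was given iv via the orbital plexus, 6 mice per group. At 3, 10 and 30 min, falls were counted over a 4-min observation, with latency to each fall recorded.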

In data set [18] the target is CYP2D6 (Homo sapiens, UniProt P10635). Description: CYP profiling with purified isozyme. The class given is in vitro ADME. To be noted: purified human CYP2D6 isozyme (Cypex). Summed up:
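Purified human recombinant CYP isozyme ([…]) was pre-incubated 10 min, then run with 0.5 µM test compound and 2 mM NADPH in phosphate buffer at 37°C. CYP-specific probe substrates were incubated separately. Parent loss over time was measured by LC-MS/MS. Half-life came from nonlinear regression to a first-order decay equation.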

Data set [19] in a line: Plasma stability, human. The class given is in vitro ADME. Summed up:
as §1

[20] abbreviates: single dose 100 μg/kg ip, 14 days observation.

Chain of CYP2D6 (P10635 whole entry): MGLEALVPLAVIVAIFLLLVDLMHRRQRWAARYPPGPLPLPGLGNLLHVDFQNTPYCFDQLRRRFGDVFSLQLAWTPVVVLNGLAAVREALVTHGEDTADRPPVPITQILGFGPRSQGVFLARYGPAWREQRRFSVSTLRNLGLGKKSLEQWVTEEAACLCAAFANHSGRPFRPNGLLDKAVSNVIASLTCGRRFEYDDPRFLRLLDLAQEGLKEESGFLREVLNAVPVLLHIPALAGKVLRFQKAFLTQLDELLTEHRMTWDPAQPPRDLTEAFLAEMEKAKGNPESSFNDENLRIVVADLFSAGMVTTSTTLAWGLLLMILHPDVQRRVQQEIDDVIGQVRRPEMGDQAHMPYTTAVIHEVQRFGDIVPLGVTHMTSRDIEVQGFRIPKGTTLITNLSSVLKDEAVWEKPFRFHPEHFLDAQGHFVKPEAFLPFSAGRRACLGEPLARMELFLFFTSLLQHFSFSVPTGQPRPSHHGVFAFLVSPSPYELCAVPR

In general, Papp B→A refers to how fast a substance crosses the layer from the basolateral side. For orientation: Papp A→B means the apparent permeability from the apical to the basolateral side of a cell layer. A higher Papp A→B goes with fast passage. In [1], `C=C[C@H]1C[N@@]2CC[C@H]1C[C@@H]2[C@@H](O)c1ccnc2ccc(OC)cc12` [quinidine, reference compound] came in with a basolateral-to-apical permeability (Papp B→A) at 129 min of 395 ± 28 nm/s and a Papp A→B at 129 min of 1.9 ± 0.5 nm/s.

Regarding `CCOc1ccccc1OCCN[C@H](C)Cc1ccc(OC)c(S(N)(=O)=O)c1` [tamsulosin], the “Binding to human plasma proteins” value in data set [2] was “around 99%”.

What is called half-life is the time needed for the level to fall by half in the phase considered. Higher therefore signals slow decline. As usually defined, the efflux ratio is a quotient of directional permeabilities that is used to spot active efflux. In general, IC50 refers to the concentration that inhibits the measured activity by half. The term solubility denotes the concentration that dissolves in the medium under given conditions. A high value points to a readily soluble substance. As for `COc1ccc(CCN2CCN(c3ccccc3OC)CC2)cc1OC.Cl` [LDT5, 1-(2-methoxyphenyl)-4-[2-(3,4-dimethoxyphenyl)ethyl]piperazine monohydrochloride], the half-life at 0.5 µM in [3] (male, Sprague Dawley, rat, liver microsomes) is 10 min; in data set [7], 11 min; in data set [11] (both, human, liver microsomes) it was greater than 30 min; in [12] it was 120 min; in data set [18], 5 min. Further, the Intrinsic clearance in data set [3] (rat liver microsomes, 0.5 µM, two separate experiments) was 6.4 mL·min^-1·g liver^-1 and 6.7 mL·min^-1·g liver^-1; in data set [8], greater than 2 mL·min^-1·g liver^-1; in data set [11] (human liver microsomes, 0.5 µM), less than 0.6 mL·min^-1·g liver^-1; in data set [13] it was < 0.2 mL·min^-1·g liver^-1 and 0.22 mL·min^-1·g liver^-1. The compound also gave a basolateral-to-apical permeability (Papp B→A) at 129 min in data set [1] of 324 ± 11 nm/s. In data set [1], the Papp A→B at 129 min was roughly 320 nm/s. The efflux ratio at 129 min in [4] stood at 1. Also, the “Papp apical to basolateral” value in data set [5] is 32.2±1.1 ×10^-6 cm/s. Besides, the half-inhibitory concentration (IC50) in data set [6] was greater than 100 µM; in data set [6] (read-out: IC50 CYP3A4, human liver microsomes, substrate testosterone), greater than 100 µM. The Body temperature was 35.5±0.2 °C in data set [9] (30 min after administration) and 35.17±0.31 °C in [9] (60 min after administration). In data set [9] (setting [20]), the Changes in behavior entry is given as “no changes in behavior”. In addition, the Lethality result in data set [9] (setting [20]) was “no lethality”. Further, in data set [10], the solubility at 2 h is no less than 100 µM. For the same compound, the results for the recovery at 6 h in data set [14] and in [19] were 87 ± 4% and 91 ± 4%, respectively. Besides, the “Binding to plasma proteins” value is 73±1% in data set [15] and 80±2% in data set [16]. In [17], the “Effect on motor coordination (rota-rod)” value is listed as “no acute effect on mice motor coordination”.
